Measurements taken from ChEMBL document CHEMBL1240383, “Acquisition of flucytosine, azole, and caspofungin resistance in Candida glabrata bloodstream isolates serially obtained from a hematopoietic stem cell transplant recipient” (2010).
Values after ≈ are worked out from the molar mass of the structure shown.

Columns and labels:
[1] = test system: Nakaseomyces glabratus; assay: Antimicrobial activity against flucytosine, azole, and caspofungin resistant Candida glabrata bloodstream isolate 5 harboring FKS2 T1988C mutation and overexpressing CDR1 and CDR2 genes serially obtained from hematopoietic stem cell transplant recipient by Etest; assay type: functional
How it was run: (§1)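 MICs by Etest following the strip maker's instructions, with C. parapsilosis ATCC 22019 as control strain. FLC, VRC and 5FC were interpreted by published CLSI criteria. For caspofungin a susceptibility breakpoint of ≤2 mg/liter was used. Isolates were serial C. glabrata blood-culture isolates from one patient, judged the same genotype by PCR of 8 microsatellite regions with fluorescent primers.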

[2] = test system: Nakaseomyces glabratus; assay: Antimicrobial activity against flucytosine, azole, and caspofungin resistant Candida glabrata bloodstream isolate 2 harboring Fur1 G190D mutation serially obtained from hematopoietic stem cell transplant recipient by Etest
[3] = test system: Nakaseomyces glabratus; assay: Antimicrobial activity against flucytosine, azole, and caspofungin resistant Candida glabrata bloodstream isolate 4 harboring FKS2 T1988C mutation and overexpressing CDR1 and CDR2 genes serially obtained from hematopoietic stem cell transplant recipient by Etest; assay type: functional; how it was run: as §1
[4] = test system: Nakaseomyces glabratus; assay: Antimicrobial activity against flucytosine, azole, and caspofungin resistant Candida glabrata bloodstream isolate 3 harboring Fur1 G190D mutation serially obtained from hematopoietic stem cell transplant recipient by Etest
[5] = test system: Nakaseomyces glabratus; assay: Antimicrobial activity against flucytosine, azole, and caspofungin resistant Candida glabrata bloodstream isolate 1 serially obtained from hematopoietic stem cell transplant recipient by Etest; assay type: functional; how it was run: as §1

| Compound | MIC [1] [µg/mL] | MIC [2] [µg/mL] | MIC [3] [µg/mL] | MIC [4] [µg/mL] | MIC [5] [µg/mL] |
| --- | --- | --- | --- | --- | --- |
| C[C@@H]1[C@H](O)[C@@H](C)/C=C/C=C/C=C/C=C/C=C/C=C/C=C/[C@H](O[C@@H]2O[C@H](C)[C@@H](O)[C@H](N)[C@@H]2O)C[C@@H]2O[C@](O)(C[C@@H](O)C[C@@H](O)[C@H](O)CC[C@@H](O)C[C@@H](O)CC(=O)O[C@H]1C)C[C@H](O)[C@H]2C(=O)O [AMPHOTERICIN B] | 0.75 (≈ 0.812 µM) | 2 (≈ 2.16 µM) | 0.75 (≈ 0.812 µM) | 0.75 (≈ 0.812 µM) |  |
| CC[C@H](C)C[C@H](C)CCCCCCCCC(=O)N[C@H]1C[C@@H](O)[C@@H](NCCN)NC(=O)[C@@H]2[C@@H](O)CCN2C(=O)[C@H]([C@H](O)CCN)NC(=O)[C@H]([C@H](O)[C@@H](O)c2ccc(O)cc2)NC(=O)[C@@H]2C[C@@H](O)CN2C(=O)[C@H]([C@@H](C)O)NC1=O [CASPOFUNGIN] | > 32 | 0.125 (≈ 0.114 µM) | > 32 | 0.125 (≈ 0.114 µM) | 0.19 (≈ 0.174 µM) |
| OC(Cn1cncn1)(Cn1cncn1)c1ccc(F)cc1F [FLUCONAZOLE] | > 256 | 2 (≈ 6.53 µM) | > 256 | 1 (≈ 3.27 µM) |  |
| Nc1nc(=O)[nH]cc1F [FLUCYTOSINE] | 0.004 (≈ 0.031 µM) | > 32 | 0.004 (≈ 0.031 µM) | > 32 | 0.004 (≈ 0.031 µM) |
| C[C@@H](c1ncncc1F)[C@](O)(Cn1cncn1)c1ccc(F)cc1F [VORICONAZOLE] | 16 (≈ 45.8 µM) | 0.125 (≈ 0.358 µM) | 12 (≈ 34.4 µM) | 0.047 (≈ 0.135 µM) | 0.25 (≈ 0.716 µM) |
